Measurements: ChEMBL document CHEMBL5034012, “Procainamide-SAHA Fused Inhibitors of hHDAC6 Tackle Multidrug-Resistant Malaria Parasites” (J Med Chem, 2021)
Calls of active or inactive are those of the source. The rule behind the calls is not given here.

Experiments:
[1] = target: T1, Protein deacetylase HDAC6 (Homo sapiens, UniProt Q9UBN7); assay: Inhibition of human recombinant HDAC6 using Tosyl-Gly-ProLys(Ac)-AMC as substrate measured after 60 mins by fluorescence assay
T1 sequence (Q9UBN7 whole entry): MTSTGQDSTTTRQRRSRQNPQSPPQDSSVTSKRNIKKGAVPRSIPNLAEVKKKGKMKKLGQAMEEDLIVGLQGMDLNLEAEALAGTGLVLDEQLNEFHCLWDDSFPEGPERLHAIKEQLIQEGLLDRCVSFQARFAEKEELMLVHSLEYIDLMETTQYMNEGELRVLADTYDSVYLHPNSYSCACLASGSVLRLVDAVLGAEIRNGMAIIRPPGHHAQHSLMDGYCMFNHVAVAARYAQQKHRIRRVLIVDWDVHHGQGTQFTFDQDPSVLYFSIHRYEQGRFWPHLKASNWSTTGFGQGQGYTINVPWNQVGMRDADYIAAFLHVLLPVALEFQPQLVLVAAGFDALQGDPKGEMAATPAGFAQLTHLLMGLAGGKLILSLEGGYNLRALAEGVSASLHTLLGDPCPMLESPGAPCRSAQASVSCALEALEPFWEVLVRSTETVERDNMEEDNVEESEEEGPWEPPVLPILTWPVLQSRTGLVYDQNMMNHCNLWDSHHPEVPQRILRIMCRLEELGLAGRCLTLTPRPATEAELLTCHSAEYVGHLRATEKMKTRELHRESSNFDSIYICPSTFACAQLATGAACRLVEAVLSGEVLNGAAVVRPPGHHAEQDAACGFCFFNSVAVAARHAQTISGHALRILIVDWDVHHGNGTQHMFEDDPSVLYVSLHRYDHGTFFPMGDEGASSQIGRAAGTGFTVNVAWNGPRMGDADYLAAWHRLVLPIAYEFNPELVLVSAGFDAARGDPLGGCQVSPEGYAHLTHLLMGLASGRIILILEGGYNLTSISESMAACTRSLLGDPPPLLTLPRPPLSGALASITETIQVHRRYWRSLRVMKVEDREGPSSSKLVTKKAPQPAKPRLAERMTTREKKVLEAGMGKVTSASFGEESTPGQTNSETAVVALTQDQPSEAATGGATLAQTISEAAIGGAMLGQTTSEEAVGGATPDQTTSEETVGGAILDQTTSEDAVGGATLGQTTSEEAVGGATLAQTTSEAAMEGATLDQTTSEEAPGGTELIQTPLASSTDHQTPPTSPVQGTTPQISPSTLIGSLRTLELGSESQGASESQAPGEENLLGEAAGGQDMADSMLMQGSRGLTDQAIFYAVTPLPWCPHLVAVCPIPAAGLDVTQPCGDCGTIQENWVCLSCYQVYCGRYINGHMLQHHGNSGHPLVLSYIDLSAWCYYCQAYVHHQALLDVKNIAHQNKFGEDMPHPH

Plasmodium falciparum [2] = assay: Antiplasmodial activity against Cambodian multidrug-resistant Plasmodium falciparum isolate incubated for 96 hrs measured by SYBR Green 1 assay; assay type: functional, organism-based
How it was run: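 Cambodian isolates chosen by multidrug-resistance pattern, 10 per resistance type. Ring-synchronized cultures at 2% hematocrit and 1% starting parasitemia; 11-point 2-step dilutions from 500nM; 96h incubation, then SYBR-green I read-out. Mefloquine and monodesethylamodiaquine served as positive controls. Triplicate wells, one biological replicate per isolate.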

Plasmodium falciparum [3] = assay: Inhibition of trophozoite-stage Plasmodium falciparum HDAC in using nuclear extract assessed as H4K16 hyperacetylation at 10 times IC50 concentration incubated for 4 hrs by Western blot analysis; conditions: in the assay text read “total extract” for “nuclear extract”
How it was run: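 Parasites exposed 4h at 10× IC50, with CQ and 0.1% DMSO as controls. Saponin-lysed (0.15%) and extracted in Laemmli/DTT buffer; 5.10⁶ parasites loaded per lane. Blots probed with anti-H4K16Ac (1/500) and anti-H3 (1/1000). H4K16Ac band intensity normalized to H3. Three independent experiments.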

Plasmodium falciparum [4] = assay: Antiplasmodial activity against Plasmodium falciparum 3D7 assessed as time to kill initial parasite load at 10 times IC50 concentration; assay type: functional
How it was run: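 Parasite reduction rate assay on 3D7 cultures containing mostly rings, with DHA and pyrimethamine as references. Exposure windows of 6, 24, 48, 72 and 96h; cells then washed, serially diluted 1/3 in fresh RBC and grown 3 weeks before SYBR-green I read-out. Number of wells with growth gives viable parasites per time point, per Sanz et al. One experiment in duplicate.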

Histone deacetylase 2 = Histone deacetylase 2 (Homo sapiens, UniProt Q92769); assay: Inhibition of human recombinant HDAC2 using Tosyl-Gly-ProLys(Ac)-AMC as substrate measured after 60 mins by fluorescence assay
Histone deacetylase 3 = Histone deacetylase 3 (Homo sapiens, UniProt O15379); assay: Inhibition of human recombinant HDAC3 using Tosyl-Gly-ProLys(Ac)-AMC as substrate measured after 60 mins by fluorescence assay
HepG2 = assay: cells; assay type: functional, cell-based; conditions: Homo sapiens, HepG2, 72 h
Histone deacetylase 1 = Histone deacetylase 1 (Homo sapiens, UniProt Q13547); assay: Inhibition of human recombinant HDAC1 using Tosyl-Gly-ProLys(Ac)-AMC as substrate measured after 60 mins by fluorescence assay
Plasmodium falciparum [5] = assay: Antiplasmodial activity against Plasmodium falciparum stage IIb-III gametocytes assessed as abnormal morphology by measuring fragile like extensions at highest concentration measured after 72 hrs using Geimsa staining based assay; assay type: functional
How it was run: (§1)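 Day-4 stage IIb-III gametocytes (asexuals removed by N-acetyl glucosamine), about 1% gametocytemia at 2% hematocrit, treated 72h at 10, 5, 1 or 0.5 µM against 0.1% DMSO. Then washed and recultured with daily medium changes. Morphology and parasitemia scored daily on Giemsa-stained thin smears.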

Plasmodium falciparum [6] = assay: Antiplasmodial activity against Plasmodium falciparum stage IIb-III gametocytes assessed as abnormal morphology by measuring rounded/swollen at highest concentration measured after 72 hrs using Geimsa staining based assay; assay type: functional; how it was run: as §1
Histone deacetylase = assay: Inhibition of human HDAC using human HeLa cell nuclear extract measured after 60 mins by fluorescence assay; assay type: tissue-based
Plasmodium falciparum [7] = assay: Antiplasmodial activity against ring stage Plasmodium falciparum 3D7 assessed as defective parasite division at 10 times IC50 concentration incubated for 24 hrs by transmission electron microscopy; assay type: functional, organism-based
How it was run: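 Harvested with Plasmagel and fixed in 4% PFA/0.1% glutaraldehyde. Gelatin-embedded; 60nm ultrathin sections. Anti-H3 (1/100) labelled with 10nm protein A-gold. Stained with methylcellulose/0.4% uranyl acetate and imaged by TEM at 120 kV.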

Plasmodium falciparum [8] = assay: Antiplasmodial activity against synchronized ring stage Plasmodium falciparum 3D7 assessed as parasite reduction rate in lag phase by measuring time required to achieve maximum speed of action at 10 times IC50 concentration; assay type: functional
How it was run: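 3D7 culture of mostly rings exposed to drug for 6, 24, 48, 72 or 96h. Then washed, serially diluted 1/3 in fresh RBC and grown 3 weeks. Growth read by SYBR-green I. Number of wells with growth used to back-calculate viable parasites at each time point and derive growth parameters. One experiment, run in duplicate.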

Plasmodium falciparum [9] = assay: Antiplasmodial activity against asynchronous asexual culture of Plasmodium falciparum NF54 assessed as parasite growth inhibition; assay type: functional, organism-based
How it was run: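 Asynchronous asexual NF54 cultures exposed to 7-point, 2-step serial dilutions starting at 500nM. DHA served as positive control, DMSO as negative. IC50 interpolated from three independent experiments run in triplicate.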

Chain of Histone deacetylase 2 (Q92769 whole entry): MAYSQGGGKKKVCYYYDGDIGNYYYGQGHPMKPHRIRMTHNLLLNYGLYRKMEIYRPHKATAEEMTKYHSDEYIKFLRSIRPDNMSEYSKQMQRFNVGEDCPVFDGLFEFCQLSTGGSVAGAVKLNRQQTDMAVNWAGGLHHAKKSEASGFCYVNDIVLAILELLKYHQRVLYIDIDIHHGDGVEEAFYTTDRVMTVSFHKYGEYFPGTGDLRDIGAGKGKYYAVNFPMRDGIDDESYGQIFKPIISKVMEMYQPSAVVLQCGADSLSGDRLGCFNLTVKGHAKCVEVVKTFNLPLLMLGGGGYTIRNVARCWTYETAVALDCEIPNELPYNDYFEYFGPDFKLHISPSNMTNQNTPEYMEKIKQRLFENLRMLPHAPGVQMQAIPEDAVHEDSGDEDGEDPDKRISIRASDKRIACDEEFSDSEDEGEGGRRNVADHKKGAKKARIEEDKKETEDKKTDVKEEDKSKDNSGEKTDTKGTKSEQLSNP
Chain of Histone deacetylase 1 (Q13547 whole entry): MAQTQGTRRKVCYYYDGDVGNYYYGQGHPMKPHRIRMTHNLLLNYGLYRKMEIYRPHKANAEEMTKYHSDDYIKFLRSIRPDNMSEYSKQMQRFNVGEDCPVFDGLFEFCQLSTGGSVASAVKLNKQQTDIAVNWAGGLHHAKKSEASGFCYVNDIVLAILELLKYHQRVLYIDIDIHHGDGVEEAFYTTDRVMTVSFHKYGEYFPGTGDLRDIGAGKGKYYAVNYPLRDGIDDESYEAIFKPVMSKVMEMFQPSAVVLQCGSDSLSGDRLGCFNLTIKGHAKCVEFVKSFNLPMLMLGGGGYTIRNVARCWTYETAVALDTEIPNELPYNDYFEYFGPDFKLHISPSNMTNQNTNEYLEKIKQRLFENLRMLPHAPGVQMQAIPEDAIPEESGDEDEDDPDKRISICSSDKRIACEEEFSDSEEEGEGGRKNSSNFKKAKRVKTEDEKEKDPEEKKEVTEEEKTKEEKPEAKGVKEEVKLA
Chain of Histone deacetylase 3 (O15379 whole entry): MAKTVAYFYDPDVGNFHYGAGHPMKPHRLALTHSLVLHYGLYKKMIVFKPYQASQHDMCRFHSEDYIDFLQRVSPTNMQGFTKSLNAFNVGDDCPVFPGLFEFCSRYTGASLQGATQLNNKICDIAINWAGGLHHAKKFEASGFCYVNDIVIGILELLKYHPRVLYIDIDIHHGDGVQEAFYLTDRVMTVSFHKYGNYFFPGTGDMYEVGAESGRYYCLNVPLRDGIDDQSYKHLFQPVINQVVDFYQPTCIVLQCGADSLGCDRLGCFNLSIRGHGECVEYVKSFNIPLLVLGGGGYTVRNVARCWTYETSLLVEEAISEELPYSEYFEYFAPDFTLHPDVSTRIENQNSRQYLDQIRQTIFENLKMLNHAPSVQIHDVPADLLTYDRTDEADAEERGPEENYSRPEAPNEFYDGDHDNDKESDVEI

Compound	IC50 [1]	IC50 (Plasmodium falciparum [2])	fold change (FC) (Plasmodium falciparum [3])	LT99.9 (Plasmodium falciparum [4])	IC50 (Histone deacetylase 2)	IC50 (Histone deacetylase 3)	IC50 (HepG2)	IC50 (Histone deacetylase 1)	Activity (Plasmodium falciparum [5])	Activity (Plasmodium falciparum [6])	IC50 (Histone deacetylase)	Activity (Plasmodium falciparum [7])	Time (Plasmodium falciparum [8])	IC50 (Plasmodium falciparum [9])
O=C(CCCCCCC(=O)Nc1ccc(C(=O)NC2CCNCC2)cc1)NO	19 nM	70 nM	6	34.3 h	270 nM	110 nM	230 µM	150 nM	<=90%	<=90%	0.14 µM	Active	6 h	52 nM
CCN(CC)CCNC(=O)c1ccc(NC(=O)CCCCCCC(=O)NO)cc1	14 nM	76 nM	6	40.3 h	80 nM	70 nM	8.4 µM	70 nM	<=90%	<=90%	0.06 µM	Active	0 h	41 nM
